Values after ≈ are worked out from the molar mass of the structure shown.
Tests used:
[1] = biological target: Human immunodeficiency virus type 1 integrase (Human immunodeficiency virus 1, UniProt Q7ZJM1); experiment: Inhibition of HIV1 integrase strand transfer activity
[2] = Clearance in Sprague-Dawley rat at 1 mg/kg, iv after 4 hrs; assay type: ADME, organism-based; settings: in vivo
Summary of the method: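 Male Sprague-Dawley rats given 1 mpk IV in PEG400/ethanol (90:10); blood sampled at 5 and 30 min and 1, 2 and 4 h post-dose; clearance from plasma profile.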

[3] = Protein binding in rat plasma; assay type: ADME, cell-free; settings: read-out: PPB (converted)
[4] = Protein binding in cynomolgus monkey plasma; assay type: ADME, cell-free, Macaca fascicularis; settings: read-out: PPB (converted)
[5] = Protein binding in dog plasma; assay type: ADME, cell-free, Canis lupus familiaris; settings: read-out: PPB (converted)
[6] = Protein binding in human plasma; assay type: ADME, cell-free; settings: read-out: PPB (converted)
[7] = system: HepG2; experiment: Cytotoxicity against human HepG2 cells; assay type: cell-based
[8] = Lipophilicity, log D of the compound at pH 6.5; assay type: physicochemical; settings: buffer
Summary of the method: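 LogD determined experimentally at pH 6.5.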

[9] = Dissociation constant, pKa of the compound; assay type: physicochemical
[10] = Ssolubility of the compound at pH 2.3; assay type: physicochemical; settings: buffer
[11] = Ssolubility of the compound at pH 6.1; assay type: physicochemical; settings: buffer
[12] = Permeability across apical to basolateral side in human Caco2 cells at 3 uM; assay type: ADME, cell-based; settings: Caco-2, read-out: permeability
Summary of the method: (§1)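 Caco-2 monolayer permeability at 3 µM, apical-to-basolateral and basolateral-to-apical, reported in nm/sec.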

[13] = Permeability across basolateral to apical side in human Caco2 cells at 3 uM; assay type: ADME, cell-based; settings: Caco-2, read-out: permeability; summary of the method: as §1
[14] = biological target: T1, Cytochrome P450 1A2 (Homo sapiens, UniProt P05177); experiment: Inhibition of human CYP1A2; assay type: ADME
T1 sequence (P05177 whole entry): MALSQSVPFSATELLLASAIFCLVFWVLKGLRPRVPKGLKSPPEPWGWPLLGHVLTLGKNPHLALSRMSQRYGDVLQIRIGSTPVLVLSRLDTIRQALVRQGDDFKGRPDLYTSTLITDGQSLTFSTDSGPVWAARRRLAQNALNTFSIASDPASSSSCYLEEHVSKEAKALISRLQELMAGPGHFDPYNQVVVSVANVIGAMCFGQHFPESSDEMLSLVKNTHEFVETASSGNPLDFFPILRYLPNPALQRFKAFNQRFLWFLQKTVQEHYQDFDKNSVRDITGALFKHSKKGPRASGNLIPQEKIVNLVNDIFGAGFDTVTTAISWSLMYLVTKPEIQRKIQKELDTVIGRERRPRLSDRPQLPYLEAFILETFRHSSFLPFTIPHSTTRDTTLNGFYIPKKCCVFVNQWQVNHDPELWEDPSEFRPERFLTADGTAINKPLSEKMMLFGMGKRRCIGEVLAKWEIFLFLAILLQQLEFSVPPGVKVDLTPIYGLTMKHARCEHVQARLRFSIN

[15] = biological target: Cytochrome P450 2C9 (Homo sapiens, UniProt P11712); experiment: Inhibition of human CYP2C9; assay type: ADME
Cytochrome P450 2C9, sequence (P11712 whole entry): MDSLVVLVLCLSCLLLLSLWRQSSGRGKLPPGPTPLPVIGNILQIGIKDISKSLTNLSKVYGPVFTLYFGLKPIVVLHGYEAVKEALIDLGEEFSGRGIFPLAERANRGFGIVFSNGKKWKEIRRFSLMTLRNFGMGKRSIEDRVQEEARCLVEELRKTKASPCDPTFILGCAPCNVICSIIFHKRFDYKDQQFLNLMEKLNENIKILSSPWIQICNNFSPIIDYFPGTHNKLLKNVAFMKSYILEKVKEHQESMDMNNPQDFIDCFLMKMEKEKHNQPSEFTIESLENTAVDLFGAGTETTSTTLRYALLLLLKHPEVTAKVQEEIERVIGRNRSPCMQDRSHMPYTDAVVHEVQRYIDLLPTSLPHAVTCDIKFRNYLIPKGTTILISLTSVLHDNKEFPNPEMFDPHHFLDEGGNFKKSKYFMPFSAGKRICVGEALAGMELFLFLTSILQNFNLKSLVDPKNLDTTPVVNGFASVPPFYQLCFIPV

[16] = biological target: Cytochrome P450 2C19 (Homo sapiens, UniProt P33261); experiment: Inhibition of human CYP2C19; assay type: ADME
Cytochrome P450 2C19, sequence (P33261 whole entry): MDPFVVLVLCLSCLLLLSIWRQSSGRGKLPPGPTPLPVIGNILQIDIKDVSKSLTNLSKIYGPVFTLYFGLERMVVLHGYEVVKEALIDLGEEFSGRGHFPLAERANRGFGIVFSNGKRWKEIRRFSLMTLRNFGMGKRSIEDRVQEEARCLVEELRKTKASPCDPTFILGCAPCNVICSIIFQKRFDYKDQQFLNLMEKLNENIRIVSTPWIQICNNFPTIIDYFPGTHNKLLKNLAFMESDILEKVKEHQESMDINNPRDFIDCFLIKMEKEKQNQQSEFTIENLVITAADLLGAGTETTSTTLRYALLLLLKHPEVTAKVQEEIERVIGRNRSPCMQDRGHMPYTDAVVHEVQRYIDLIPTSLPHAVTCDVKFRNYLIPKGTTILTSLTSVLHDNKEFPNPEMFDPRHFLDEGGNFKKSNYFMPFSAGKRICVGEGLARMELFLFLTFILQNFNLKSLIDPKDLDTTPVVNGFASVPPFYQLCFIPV

[17] = biological target: Cytochrome P450 2D6 (Homo sapiens, UniProt P10635); experiment: Inhibition of human CYP2D6; assay type: ADME
Cytochrome P450 2D6, sequence (P10635 whole entry): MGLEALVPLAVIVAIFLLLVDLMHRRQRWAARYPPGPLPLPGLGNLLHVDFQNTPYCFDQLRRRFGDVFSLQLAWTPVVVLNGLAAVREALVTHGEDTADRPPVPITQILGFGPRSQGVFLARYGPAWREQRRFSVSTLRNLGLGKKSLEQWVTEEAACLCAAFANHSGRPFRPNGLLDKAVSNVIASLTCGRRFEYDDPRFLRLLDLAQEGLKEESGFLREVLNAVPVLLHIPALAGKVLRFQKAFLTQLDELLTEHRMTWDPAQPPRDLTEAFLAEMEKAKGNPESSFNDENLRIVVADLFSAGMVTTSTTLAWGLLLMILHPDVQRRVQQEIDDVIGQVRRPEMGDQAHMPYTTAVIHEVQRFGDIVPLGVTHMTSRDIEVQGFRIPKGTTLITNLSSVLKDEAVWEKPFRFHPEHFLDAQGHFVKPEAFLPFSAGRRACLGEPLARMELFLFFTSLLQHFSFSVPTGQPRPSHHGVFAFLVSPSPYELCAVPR

[18] = biological target: Cytochrome P450 3A4 (Homo sapiens, UniProt P08684); experiment: Inhibition of human CYP3A4; assay type: ADME
Cytochrome P450 3A4, sequence (P08684 whole entry): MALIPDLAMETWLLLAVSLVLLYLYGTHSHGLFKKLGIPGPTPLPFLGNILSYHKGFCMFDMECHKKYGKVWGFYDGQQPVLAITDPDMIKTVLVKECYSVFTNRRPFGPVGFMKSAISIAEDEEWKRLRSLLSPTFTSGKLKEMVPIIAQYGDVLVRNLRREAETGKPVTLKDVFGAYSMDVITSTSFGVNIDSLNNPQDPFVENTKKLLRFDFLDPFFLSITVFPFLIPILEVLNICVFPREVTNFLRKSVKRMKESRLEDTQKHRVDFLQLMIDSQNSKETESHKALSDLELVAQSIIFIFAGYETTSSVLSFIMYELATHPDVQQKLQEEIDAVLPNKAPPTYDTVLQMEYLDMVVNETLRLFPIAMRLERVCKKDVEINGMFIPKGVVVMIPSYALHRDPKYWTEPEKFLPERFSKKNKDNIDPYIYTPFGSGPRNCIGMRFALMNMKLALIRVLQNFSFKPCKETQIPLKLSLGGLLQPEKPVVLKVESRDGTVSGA

[19] = biological target: T2, Nuclear receptor subfamily 1 group I member 2 (Homo sapiens, UniProt O75469); experiment: Transactivation of human PXR; assay type: ADME
T2 sequence (O75469 whole entry): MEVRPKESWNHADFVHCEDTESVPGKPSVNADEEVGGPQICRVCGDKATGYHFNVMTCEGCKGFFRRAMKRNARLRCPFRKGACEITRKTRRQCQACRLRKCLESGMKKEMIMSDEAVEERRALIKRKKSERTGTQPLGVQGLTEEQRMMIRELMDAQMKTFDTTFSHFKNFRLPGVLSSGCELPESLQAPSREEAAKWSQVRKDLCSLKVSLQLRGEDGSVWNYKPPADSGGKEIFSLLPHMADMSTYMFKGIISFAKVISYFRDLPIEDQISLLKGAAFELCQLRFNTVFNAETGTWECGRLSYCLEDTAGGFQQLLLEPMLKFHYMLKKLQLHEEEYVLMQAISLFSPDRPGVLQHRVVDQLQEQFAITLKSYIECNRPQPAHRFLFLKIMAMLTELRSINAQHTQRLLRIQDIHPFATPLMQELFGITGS
Summary of the method: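 Human PXR transactivation assay, with potency reported as EC20A and EC60A values.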

[20] = organism: Homo sapiens; experiment: Inhibition of human p-gp assessed as decrease in [3H]-digoxin transport at 10 uM
[21] = Drug metabolism in rat liver microsomes assessed as CYP-mediated metabolism by measuring compound half life; assay type: ADME
Summary of the method: (§2)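 Microsomal stability with NADPH (CYP-dependent) in rat, cynomolgus, dog and human microsomes; half-life in min.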

[22] = system: Salmonella typhimurium; experiment: Genotoxicity in Salmonella typhimurium TA98 at =<5000 ug/plate in presence of metabolic activators by Ames test; assay type: toxicity, organism-based; settings: salmonella enterica subsp. enterica serovar typhimurium
Summary of the method: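 Bacterial reverse mutation (Ames) test, Salmonella typhimurium TA98 and TA100, up to 5000 µg/plate, with and without metabolic activation.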

[23] = Drug metabolism in cynomolgus monkey liver microsomes assessed as CYP-mediated metabolism by measuring compound half life; assay type: ADME, Macaca fascicularis; summary of the method: as §2
[24] = Drug metabolism in dog liver microsomes assessed as CYP-mediated metabolism by measuring compound half life; assay type: ADME, Canis lupus familiaris; summary of the method: as §2
[25] = Drug metabolism in human microsomes assessed as CYP-mediated metabolism by measuring compound half life; assay type: ADME; summary of the method: as §2
[26] = system: CHO; experiment: Genotoxicity in CHO cells at 1.4 mM after 3 hrs in presence of metabolic activators by micronucleus assay; assay type: toxicity, cell-based, Cricetulus griseus; settings: chinese hamster, 1400 µM
Summary of the method: (§3)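 Cytokinesis-blocked micronucleus test in cultured CHO cells: up to 1.4 mM (500 µg/mL) for 3 h with metabolic activation, or up to 0.36 mM for 22.5 h without activation.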

[27] = system: CHO; experiment: Genotoxicity in CHO cells at up to 0.36 mM after 22.5 hrs in absence of metabolic activators by micronucleus assay; assay type: toxicity, cell-based, Cricetulus griseus; settings: chinese hamster; summary of the method: as §3
[28] = Clearance in Sprague-Dawley rat at 0.87 mg/kg, iv; assay type: ADME, organism-based; settings: in vivo
Summary of the method: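 Single IV (about 1 mg/kg) and oral (about 5 mg/kg) doses in rat, cynomolgus monkey and dog; CL, t1/2, Vss, Cmax, tmax, AUC and oral bioavailability F derived from plasma concentration-time data.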

Human immunodeficiency virus type 1 integrase, sequence (Q7ZJM1 whole entry): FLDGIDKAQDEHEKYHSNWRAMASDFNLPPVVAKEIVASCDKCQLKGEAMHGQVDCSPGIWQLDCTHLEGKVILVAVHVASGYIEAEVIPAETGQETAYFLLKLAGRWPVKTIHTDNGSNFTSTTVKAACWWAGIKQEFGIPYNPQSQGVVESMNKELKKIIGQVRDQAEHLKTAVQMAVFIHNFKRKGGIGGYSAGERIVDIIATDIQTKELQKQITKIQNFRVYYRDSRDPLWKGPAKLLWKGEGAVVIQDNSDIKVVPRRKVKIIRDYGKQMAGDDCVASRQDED

IC50 [1]: 0.003 µM
clearance [2]: 9.6 mL/min/kg
fraction unbound [3]: 0.063
fraction unbound [4]: 0.041
fraction unbound [5]: 0.015
fraction unbound [6]: 0.024
logD [8]: 2.02
pKa [9]: 6.6
solubility [10]: 9 µg/mL (≈ 25.9 µM)
solubility [11]: 21 µg/mL (≈ 60.5 µM)
Papp A→B at 3 µM [12]: 33.4 ×10⁻⁶ cm/s
Papp B→A at 3 µM [13]: 24 ×10⁻⁶ cm/s
IC50 [14]: > 40 µM
IC50 [15]: > 40 µM
IC50 [16]: > 40 µM
IC50 [17]: > 40 µM
IC50 [18]: > 40 µM
EC50 [19]: > 50 µM
EC20 ([19]; human): > 50 µM
EC60 ([19]; human): > 50 µM
inhibition [20]: 5%
half-life [21]: > 2 h
half-life [23]: 1.6 h
half-life [24]: 1.78 h
half-life [25]: 1.83 h
clearance [28]: 9.7 mL/min/kg
SMILES: CC1(C)OCCn2c1nc(C(=O)NCc1ccc(F)cc1)c(O)c2=O
IC50 [7]: ≥ 45 µM
Activity [22]: Non-Toxic
Activity [26]: Non-Toxic
Activity [27]: Non-Toxic

Source: ChEMBL document CHEMBL4118197, “The discovery and preclinical evaluation of BMS-707035, a potent HIV-1 integrase strand transfer inhibitor” (Bioorg Med Chem Lett, 2018)
